# Most compounds without a hit are left out; they make up all but 3.9% or so of the library.
# tim10-1 inh = tim10-1 yeast growth inhibition; S. cerevisiae tim10-1 ts strain growth, BacTiter-Glo, 24 h; inhibition, % at 20 µM; actives 2.2% (n = 330,000); AID 463190;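 active = inhibition of at least 40%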;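 note: mutant grown at 25 °C; 0% = DMSO wells with yeast and 100% = wells holding no yeast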
# tim23-1 inh = inhibits growth of tim23-1 mutant yeast; inhibition, % at 20 µM; S. cerevisiae tim23-1 growth, BacTiter-Glo luminescence, 24 h; AID 463212; actives 1.3% (n = 330,000);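 active = growth inhibition of the mutant yeast at or above 50%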;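 note: temperature-sensitive mutant grown at 25 °C; plate controls were DMSO-treated mutant yeast for no effect and medium wells lacking yeast for full effect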
# XBP1 UPR activ = adaptive UPR (XBP1) activation. CHO-XBP1 luciferase reporter, IRE1-XBP1 UPR activation, luminescence; percent of tunicamycin response, DMSO as zero. activation, % at 20 µM. actives 0.33% (n = 330,000). AID 463104;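 active = versus positive control, 20 µM dose yields 30% or more activation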;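 note: 100% = tunicamycin at 10 µg/mL and 0% = DMSO only wells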
#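 Material: CHO-XBP1 cells stably carrying IRE1-XBP1-driven luciferase reporter / Amount: 1000 cells per well / Compound: 20 µM, 1% DMSO / Times: 6 h treatment, 37 °C / Detection: luciferase luminescence / Measure: % activation of reporter signal versus tunicamycin and DMSO controls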
# TIM10 inh = inhibits growth of TIM10 yeast strain; AID 463195; actives 1.4% (n = 330,000); S. cerevisiae TIM10 strain growth, BacTiter-Glo luminescence, 24 h; inhibition, % at 10 µM;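 active = inhibition of 40% or more at the single tested concentration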;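 note: wild-type TIM10 isogenic control strain grown at permissive 25 °C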
# UPR CHOP act = apoptotic UPR (CHOP) activation. CHO-CHOP luciferase reporter, luminescence; percent of tunicamycin response over DMSO baseline. activation, % at 10 µM. actives 0.34% (n = 330,000). AID 449763;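 active = at 10 µM dose, activation of 40% or more, normalized to positive control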;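 note: 100% = tunicamycin at 10 µg/mL and 0% = DMSO alone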
#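 System: CHO CHOP reporter cells. Amount: 500 cells per well. Buffer or medium: F12 medium, 10% FBS. Compound dosing: one dose, 10 µM in 0.5% DMSO. Incubation: 6 h compound exposure at 37 °C after overnight seeding. Technique: Steady-Glo luciferase luminescence. Benchmarks: tunicamycin and DMSO controls.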
# TIM10 conf = confirmation of TIM10 yeast growth inhibitors; S. cerevisiae tim10 strain growth, BacTiter-Glo luminescence, 24 h; AID 463215; actives 63% (n = 4,600); inhibition, % at 10 µM; shares compounds with TIM10 inh;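 active = inhibition of yeast growth at or above a set limit in either of two replicates at 10 µM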;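 note: this counterscreen used the strain with wild-type TIM10; 0% = yeast with DMSO and 100% = medium wells lacking yeast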
# tim23-1 confirm = confirmation of tim23-1 mutant yeast growth inhibitors. shares compounds with tim23-1 inh. inhibition, % at 20 µM. S. cerevisiae tim23-1 growth, BacTiter-Glo luminescence, 24 h. actives 83% (n = 4,400);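 active = inhibition above about 39% in either of two replicate wells at 20 µM, limit read from the data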;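 note: temperature-sensitive tim23-1 mutant grown at 25 °C; 0% = DMSO wells with yeast and 100% = medium wells without yeast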
# Active calls of the source: *; · = no result given.
SMILES,tim10-1 inh,tim23-1 inh,XBP1 UPR activ,TIM10 inh,UPR CHOP act,TIM10 conf,tim23-1 confirm
CCc1noc(C)c1C(=O)N1CCCC(N2CCN(c3cccc(Cl)c3)CC2)C1 (centres undefined),7,16,-2,3,3,·,·
Cc1ccc(S(=O)(=O)N2CCN(C(=O)CCc3c[nH]c4ccccc34)CC2)c(C)c1,7,27,-2,10,0,·,·
CCN(C(=O)c1cc2cc3ccc(C)cc3nc2o1)c1ccc(OC)cc1,35,38,9,44*,6,-9,·
O=C(Oc1oc(-c2ccco2)nc1C=Nc1ccccc1)c1ccoc1,18,10,2,-2,2,·,·
N/C(=N\OC(=O)c1ccc(Cl)c(Cl)c1)c1cccc(CSc2ccccn2)c1,39,79*,1,72*,5,84*,49*
CC1CCC(NC(=O)CN2C(=O)NC3(CCCCC3C)C2=O)CC1 (centres undefined),1,2,0,11,-1,·,·
CCc1cccc(C)c1NC(=S)NCC1CCN(c2ccc(OC)cc2)C1 (centres undefined),27,36,-2,57*,1,59*,·
CC1CCCN(C(=O)c2ccc(NC(=O)CC3SC(N4CCCC4)=NC3=O)cc2)C1 (centres undefined),13,-11,-3,-1,-1,·,·
CC1(C)CC(=O)C2=C(C1)NC(Nc1nc3ccccc3o1)=NC2c1ccccn1 (centres undefined),28,7,6,-19,-1,·,·
CN(C)CCNC(=O)c1sc2nc(-c3ccccc3)cc(C(F)(F)F)c2c1N,31,16,-2,0,2,·,·
Cc1ccc(C)c(N(CC(=O)NC2CCCC2)C(=O)c2csnn2)c1,20,23,0,-6,1,·,·
O=C(Nc1ccc2oc(-c3ccccc3)nc2c1)c1cccs1,23,53*,2,73*,9,-1,76*
O=C(N/N=C/c1ccccc1O)c1ccc2c(c1)OCO2,31,67*,-2,51*,-1,43*,74*
COc1ccc(NC(=O)c2ccc3c(=O)n(CC4CCCO4)c(=S)[nH]c3c2)c(OC)c1 (centres undefined),3,10,9,-9,1,·,·
COc1ccccc1CNC(=O)COC(=O)/C=C/c1ccc2ccccc2n1,27,24,-4,21,3,·,·
COc1ccc(N=Cc2cc(Cc3ccccc3Cl)cc([N+](=O)[O-])c2O)cc1OC,12,80*,-1,60*,-2,48*,-27
Cn1c(=O)oc2cc(S(=O)(=O)Nc3ccc(F)cc3)ccc21,-2,-1,-2,-11,-1,·,·
O=C(Nc1ccc(C(F)(F)F)cc1)c1cc(S(=O)(=O)NCC2COc3ccccc3O2)ccc1F (centres undefined),2,9,-2,42*,-1,45*,·
CC1CCCN(Cc2c(O)ccc3c(=O)c(-c4nc5ccccc5s4)c(N)oc23)C1 (centres undefined),38,56*,0,52*,3,51*,58*
O=C(N/N=C/c1cc(Br)cc(Cl)c1O)c1ccc2c(c1)OCO2,-3,57*,0,43*,-3,31*,57*
O=C(NC(=S)NNC(=O)c1ccccc1O)c1cccs1,0,53*,-1,51*,2,47*,66*
O=C(Nc1ccc(-c2cn3ccsc3n2)cc1)C1CCCC1,26,57*,-2,59*,1,50*,69*
O=S(=O)(c1cccs1)N1CCN(c2ccccc2Cl)CC1,22,38,-3,22,1,·,·
COc1ccc(-n2c(NN)nc3sc4c(c3c2=O)CCCC4)cc1,34,70*,3,49*,1,3,62*
COc1cc(NC(=O)C[n+]2ccc(C(=O)c3ccccc3)cc2)cc(OC)c1,-6,-8,-2,-6,0,·,·
NC(=S)N/N=C\c1ccccc1OCc1ccccc1,10,53*,4,41*,8,-37,22
CCOC(=O)C1CCN(C(=O)c2cc3cc4ccc(OC)cc4nc3o2)CC1,35,68*,-4,41*,4,37*,67*
COc1ccc(NS(=O)(=O)c2ccc(N3C(=O)CCC3=O)cc2)cc1,10,-4,-4,-9,-1,·,·
